Assay [1] deals with T1, endometase (matrilysin 2, MMP-26) (Homo sapiens, UniProt Q9NRE1).
T1 sequence (Q9NRE1 90-261): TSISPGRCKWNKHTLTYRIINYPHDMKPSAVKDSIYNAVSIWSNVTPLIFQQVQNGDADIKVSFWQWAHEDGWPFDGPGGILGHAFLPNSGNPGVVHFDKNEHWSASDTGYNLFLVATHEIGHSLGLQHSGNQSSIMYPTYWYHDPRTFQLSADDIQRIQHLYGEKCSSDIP
Briefly: active-site titration, fluorogenic peptide hydrolysis, Morrison fit. The class given is biochemical. The settings on record: 50 mM HEPES pH 7.5, 0.2 M NaCl, 10 mM CaCl2, 0.01 % Brij-35, 25 °C, 20 min preincubation.

Assay [2] has as its target T1, endometase (matrilysin 2, MMP-26). Put plainly: fluorogenic peptide hydrolysis. The class given is biochemical. A digest of the protocol:
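MMP-26 was refolded from urea-solubilized insoluble protein by dialysis and was partially auto-activated. Active enzyme concentration was set by GM6001 titration. Final conditions were 1 nM active enzyme, 1 μM Mca-PLGLDpa-AR-NH₂, and test compound at 0.001–9 mM in 50 mM HEPES pH 7.5, 0.2 M NaCl, 10 mM CaCl₂ at 25 °C. Fluorescence was read at ex 328/em 393 nm, with maximum signal set as 100% activity.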

Consider `CNC(=O)[C@H](Cc1c[nH]c2ccccc12)NC(=O)[C@@H](CC(=O)NO)CC(C)C` [GM6001], for which the “active-site titration, fluorogenic peptide hydrolysis, Morrison fit” value in assay [1] is “Titration of active MMP-26 with GM6001, a potent and broad-spectrum MMP inhibitor”.

What is called IC50 is the concentration needed to halve the response being measured. Low readings indicate higher potency, high ones lower potency. Compound `CCCCCCCCCCCCOS(=O)(=O)O` [SDS] gave an IC50 in assay [2] of 110 µM.

As to `CCCCCCCCCCCCCC[N+](C)(C)C` [TTAB], the half-maximal inhibitory concentration (IC50) in assay [2] is 79 µM.

The record behind these values is PMC2801054 (Analytical biochemistry, 2009).
